Experimental findings from ChEMBL document CHEMBL1152658, “Antioxidant activity of benzoxazolinonic and benzothiazolinonic derivatives in the LDL oxidation model” (2009) are described below.

Experiment [1] is described as follows: Inhibition of CuSO4-induced human LDL oxidation assessed as ratio of length of lag phase of conjugated diene formation in presence of compound to untreated control at 10 uM measured every 10 mins for 8 hrs by spectrophotometry. The format is functional. An outline of the steps: (§1)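 Human LDL taken from fasting normolipidemic volunteers by sequential NaBr density ultracentrifugation (1.019–1.063 g/mL), protein measured by Peterson method. Oxidation started with 16.6 µM CuSO4 or 2 mM AAPH, compound at 1–100 µM. Conjugated dienes read at 234 nm every 10 min for 8 h at 30 °C. R = lag phase with compound / lag phase without compound.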

Experiment [2] can be described thus: Inhibition of CuSO4-induced human LDL oxidation assessed as ratio of length of lag phase of conjugated diene formation in presence of compound to untreated control at 5 uM measured every 10 mins for 8 hrs by spectrophotometry. The format is functional. Put shortly:
as §1

The subject of experiment [3] is BAEC. Kind of experiment: Cytoprotective activity against minimally oxidized LDL-induced cytotoxicity in BAEC assessed as decrease in number of detached and shrunk cells at 10 uM treated for 24 hrs before mO-LDL challenge measured after 16 hrs by spectrometry. Type of experiment: functional, cell-based. As to conditions: Bos taurus. Put shortly:
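BAECs pretreated 24 h with drug (final 10 µM in methanol), then exposed 16 h at 37 °C to mO-LDL (100 µg protein/mL, air-oxidized LDL) with drug. Cells examined for morphology: contraction, cytoplasmic ramification, rounding and detachment from wells.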

Experiment [4] is described as follows: Inhibition of CuSO4-induced human LDL oxidation assessed as ratio of length of lag phase of conjugated diene formation in presence of compound to untreated control at 100 uM measured every 10 mins for 8 hrs by spectrophotometry. The format is functional. An outline of the steps:
as §1

Experiment [5] can be described thus: Cytoprotective activity against minimally oxidized LDL-induced cytotoxicity in BAEC assessed as cell vitality at 10 uM treated for 24 hrs before mO-LDL challenge measured after 16 hrs by MTT assay. Type of experiment: functional, Bos taurus. An outline of the steps:
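Primary bovine aortic endothelial cells grown in DMEM with 10% newborn calf serum, glutamine and penicillin. Pretreated 24 h with drug in methanol, then 16 h at 37 °C with air-oxidized LDL (100 µg protein/mL, made by incubating LDL at 30 °C without CuSO4 or AAPH) plus drug (final 10 µM). MTT (5 mg solution in PBS) added for 5 h. Formazan dissolved in dimethylformamide, A590 read, expressed as % of control wells.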

The test system of experiment [6] is BAEC. Kind of experiment: Cytoprotective activity against LDL-induced cytotoxicity in BAEC assessed as decrease in LDH release at 10 uM treated for 24 hrs before LDL challenge measured after 16 hrs by spectrometry. Type of experiment: functional. As to conditions: Bos taurus. Put shortly:
(§2)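 BAECs (primary, bovine aorta) in DMEM with 10% newborn calf serum, glutamine, penicillin. Pretreated 24 h with drug in methanol (final 10 µM), then 16 h at 37 °C with drug plus native LDL or mO-LDL at 100 µg/mL (mO-LDL from LDL incubated at 30 °C without oxidant). Medium LDH read spectrometrically by NAD reduction, expressed as % of total LDH released by 0.1% Triton X-100; mean (SD) of two incubations in triplicate.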

Experiment [7] is described as follows: Inhibition of AAPH-induced human LDL oxidation assessed as ratio of length of lag phase of conjugated diene formation in presence of compound to untreated control at 5 uM measured every 10 mins for 8 hrs by spectrophotometry. Type of experiment: functional. Put shortly: as §1
Experiment [8] can be described thus: Inhibition of CuSO4-induced human LDL oxidation assessed as length of lag phase of conjugated diene formation measured every 10 mins for 8 hrs by spectrophotometry. Type of experiment: functional. An outline of the steps: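 Human LDL (NaBr density ultracentrifugation, 1.019–1.063 g/mL) oxidized with 16.6 µM CuSO4 at 30 °C. Diene conjugation followed at 234 nm every 10 min for 8 h. Lag-phase length taken from the kinetic curves.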

Experiment [9] in a line: Cytoprotective activity against minimally oxidized LDL-induced cytotoxicity in BAEC assessed as LDH release at 10 uM treated for 24 hrs before mO-LDL challenge measured after 16 hrs by spectrometry. The format is functional, Bos taurus. Put shortly:
as §2

SMILES strings stand for the structures. The source made the active and inactive calls. No cut-off for these calls is given here. Where only a bound is given, the exact number is not on record here.

With `COc1cccc(C2NCCc3cc4sc(=O)n(C)c4cc32)c1` (stereo not given), the Ratio in experiment [1] is more than 5; in experiment [2], 2.1; in experiment [4], more than 5; in [7], 2. The outcome in experiment [3] was Active. For the same molecule, the Activity is 90% in experiment [5], “Dose-dependent effect” in [8] and 14.5% in experiment [9]. In experiment [6], the outcome was inactive.

As for `CCCN1CCc2c([nH]c3ccc(CC)cc23)C1c1cccc(OC)c1.Cl` (stereo not given), the Ratio was more than 5 in experiment [1], 1.6 in experiment [2], more than 5 in [4] and 1.5 in experiment [7]. Also, the outcome in experiment [3] was Active. Also, the Activity in experiment [5] is 90%; in experiment [8], “Dose-dependent effect”; in experiment [9] it was 15.32%. The result in experiment [6] was inactive.

For `CCCN1CCc2cc(O)c(NC)cc2C1c1cccc(O)c1` (stereo not given), the outcome in experiment [3] was Active. The Activity is 90% in experiment [5] and 14.1% in [9]. Besides, the result in experiment [6] was inactive.

For `COc1cccc(C2NCCc3cc4oc(=O)n(C)c4cc32)c1` (stereo not given), the Ratio was 1.8 in experiment [1], 1 in experiment [2] and more than 5 in [4]. In addition, the outcome in experiment [3] was Active. The results for the Activity in [5] and in experiment [8] were 90% and “Dose-dependent effect”, respectively. Further, in experiment [6], the outcome was inactive.

For `CCCN1CCc2cc3oc(=O)n(C)c3cc2C1c1cccc(OC)c1` (stereo not given), the Ratio was 3.3 in experiment [1], 1.5 in [2] and more than 5 in [4]. Besides, the result in [3] was Active. The figures for the Activity in experiment [5] and in experiment [8] were 90% and “Dose-dependent effect”, respectively. Moreover, in experiment [6], the result was inactive.

On to `CCCN1CCc2cc3sc(=O)n(C)c3cc2C1c1cccc(OC)c1` (stereo not given), for which the Ratio in experiment [1] was more than 5; in experiment [2] it was 2.1; in [4] it was more than 5; in experiment [7] it was 1.9. Moreover, in [3], the outcome was Active. The Activity in experiment [5] was 90%; in experiment [8], “Dose-dependent effect”; in experiment [9] it was 14.6%. The outcome in experiment [6] was inactive.

Turning to `COc1cccc(C2=NCCc3cc4oc(=O)n(C)c4cc32)c1`, the Ratio was 1.8 in experiment [1], 1 in experiment [2] and more than 5 in [4]. In addition, the result in experiment [3] was Active. Also, the Activity is 90% in experiment [5] and “Dose-dependent effect” in experiment [8]. Also, the result in experiment [6] was inactive.

As for `COc1ccc2[nH]c(=O)oc2c1` [COIXOL], in experiment [4], the Ratio is 1.5. For the same molecule, the Activity was 90% in [5] and “Dose-dependent effect” in experiment [8]. Further, the outcome in [6] was inactive.

In the case of `COc1ccc2[nH]cc(CCNC(C)=O)c2c1` [MELATONIN], the result in experiment [3] was Active. Further, the Ratio in experiment [4] worked out at 1.5. The Activity in [5] is 90%; in experiment [8], “Dose-dependent effect”. In addition, in experiment [6], the outcome was inactive.

In the case of `CCCN1CCc2cc3oc(=O)n(C)c3cc2C1c1cccc(O)c1` (stereo not given), the Ratio in experiment [1] is more than 5; in [2], 2.5; in experiment [4], more than 5; in [7], 2.4. For the same molecule, the outcome in [3] was Active. Also, the Activity is 90% in [5], “Dose-dependent effect” in experiment [8] and 13.5% in experiment [9]. The outcome in experiment [6] was inactive.

With `CCCN1CCc2cc(O)c(NC)cc2C1c1cccc(OC)c1` (stereo not given), the Ratio was more than 5 in experiment [1], 3.2 in [2], more than 5 in experiment [4] and 3.3 in experiment [7]. Besides, the outcome in experiment [3] was Active. Besides, the figures for the Activity in experiment [5], in [8] and in experiment [9] were 90%, “Dose-dependent effect” and 13.2%, respectively. Besides, the result in [6] was inactive.

As for `CCCCCCCCCN1CCc2cc3oc(=O)n(C)c3cc2C1c1cccc(OC)c1` (stereo not given), the Ratio was 3.8 in [1], 1.7 in [2] and more than 5 in [4]. The result in experiment [3] was Active. Moreover, the Activity in experiment [5] was 90%; in [8], “Dose-dependent effect”. Moreover, the outcome in experiment [6] was inactive.

Regarding `COc1cccc(C2=NCCc3cc4sc(=O)n(C)c4cc32)c1`, the Ratio in experiment [1] is more than 5; in experiment [2] it was 2.5; in experiment [4], more than 5; in experiment [7] it was 2.5. The outcome in experiment [3] was Active. For the same molecule, the Activity in experiment [5] was 90%; in [8], “Dose-dependent effect”; in experiment [9], 14.12%. Also, the outcome in [6] was inactive.
